In the library only some 4.5% were active in any assay of this set; here they are far more common.
TAAR1 agonist: agonists of human TAAR1. Q96RJ0. 0.99% of 360,000 active. AID 624467. activation, % at 3 µM. CHO RD-HGA16 TAAR1, Fluo-8 calcium fluorescence; vehicle wells 0%, saturating PEA agonist 100%;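 active = activation above the mean activation of all test compounds in the run plus 3 SD, cut at about 38% in these data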
Target sequence (Q96RJ0 whole entry, looked up): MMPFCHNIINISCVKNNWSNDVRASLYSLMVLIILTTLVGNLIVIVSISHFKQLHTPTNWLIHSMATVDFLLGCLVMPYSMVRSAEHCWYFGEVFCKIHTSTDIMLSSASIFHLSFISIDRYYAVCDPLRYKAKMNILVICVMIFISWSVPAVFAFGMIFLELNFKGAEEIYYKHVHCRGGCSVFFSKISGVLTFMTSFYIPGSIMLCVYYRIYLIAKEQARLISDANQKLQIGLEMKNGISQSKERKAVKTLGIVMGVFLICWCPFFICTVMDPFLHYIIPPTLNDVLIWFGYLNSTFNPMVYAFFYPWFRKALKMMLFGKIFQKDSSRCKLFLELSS
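Test system: RD-HGA16 (CHO) cells co-expressing Gα16 and hTAAR1 / Benchmarks: DMSO vehicle as 0%, PEA at EC100 as 100% / Repeats: no replicates (n 1) / Measure: % activation from peak over basal fluorescence ratio, DMSO-to-PEA scaled / Timing: 17-24 h plating, Fluo-8 75 min 37 °C, 30 min RT / Technique: kinetic Fluo-8 calcium fluorescence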
TAAR1 antag: human TAAR1 antagonism; Q96RJ0; 1.5% of 360,000 active; inhibition, % at 3 µM; CHO RD-HGA16 TAAR1, Fluo-8 calcium fluorescence, antagonist;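 active = inhibition above a per-plate cutoff, the mean inhibition of test compounds on that plate plus 3 SD, cut at about 49% in these data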
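Test system – hTAAR1-expressing CHO RD-HGA16 cells, Gα16-coupled · Reagent – β-PEA at EC80 concentration, post-compound challenge · Compound dosing – 3 µM, single point · Timing – 140 s kinetic read after compound, 140 s after agonist · Detection – Fluo-8 intracellular calcium dye fluorescence, real-time kinetic reads · Control set – DMSO and EC80 PEA controls · Repeats – n of 1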
OX1R antag-1: blocks the human orexin 1 receptor. OX1R-expressing cells, FRET antagonist read-out. inhibition, % at 6.6 µM. 1.8% of 330,000 active. AID 485270; in the data active = inhibition mostly above about 38%, no sharp cut-off; inactive = mostly below about 40%
OX1R antag-2: antagonists of human orexin 1 receptor | CHO/OX1R cells, Fluo-8 calcium fluorescence, orexin A | inhibition, % at 5 µM | 0.43% of 330,000 active | AID 434989;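 active = inhibition above its plate's threshold, mean inhibition of all tested compounds on the plate plus 3 SD, cut at about 37% in these data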
CHO parental Ca: signal in parental CHO cells, OX1R antagonist counter-screen. inhibition, % at 5.6 µM. parental CHO-K1, ATP-induced calcium, Fluo-8 fluorescence. 0.63% of 330,000 active;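 active = inhibition above that plate's mean sample inhibition plus 3 SD, cut at about 26% in these data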
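test system = CHO parental line | reagent = ATP stimulus | measured by = intracellular calcium via Fluo-8 no-wash fluorescent dye | control set = ATP and no-ATP DMSO wells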
GPR7 antagonist: antagonists of human GPR7 (neuropeptides B/W receptor 1). GPR7-expressing cells, fluorescence antagonist assay. inhibition, % at 4.4 µM. 1.1% of 290,000 active; in the data active = inhibition above about 16%, passing the limit was not always enough;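 also: cells stimulated with the agonist NPW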
Hits are given with their value; . = inactive; / = not tested or not shown.

SMILES	TAAR1 agonist	TAAR1 antag	OX1R antag-1	OX1R antag-2	CHO parental Ca	GPR7 antagonist
O=C(NCCCN1CCOCC1)C(=O)NCC1OCCN1S(=O)(=O)c1ccc(Cl)cc1 (configuration not stated)	.	.	/	/	/	/
O=C(CSc1nnc2n1CCCN2)c1ccc([N+](=O)[O-])cc1	.	.	51	.	.	.
COc1cc(N/C(=C\C(=O)c2ccccc2)c2ccccc2)ccc1Cl	.	.	/	/	/	/
O=C(Cn1cnc2cc([N+](=O)[O-])ccc2c1=O)Nc1ccccc1-c1ccccc1	.	.	48	.	.	.
CCN(CC)C(=O)c1ccc2nc(-c3ccccc3)c(-c3ccccc3)nc2c1	.	.	.	.	.	.
COc1cc2c(=O)[nH]c3cc([N+](=O)[O-])ccc3c2cc1[N+](=O)[O-]	.	.	/	/	/	/
Cc1cc(C)cc(Nc2cc(=O)n(C3CCCCC3)c(=O)[nH]2)c1	.	.	.	.	.	.
NS(=O)(=O)c1ccc(NC(=O)CSc2nc3c(cnn3-c3ccccn3)c(=O)[nH]2)cc1	.	.	/	/	/	/
CCOc1ccc(S(=O)(=O)Nc2cnc3ccccc3c2)cc1	.	.	.	.	35	.
CSc1ccc(C(=O)NCC(=O)O)cc1[N+](=O)[O-]	.	.	52.7	.	.	.
C[C@@H]1OC(C2CCCCC2)N(C)[C@H]2C[C@H]3c4[nH]c5c(-c6ccccc6)cccc5c4CCN3C(=O)[C@@H]12 (some centres not stated)	.	.	/	/	/	/
CN(c1ccccc1)S(=O)(=O)c1cccc(NC(=O)CCNC(=O)c2ccccc2)c1	.	53.8	.	.	.	/
COc1ccc2[nH]c3c(=O)n(N)c(=O)[nH]c3c2c1	.	.	/	/	/	.
NNc1nc(Nc2ccc([N+](=O)[O-])cc2)nc(N2CCCCCC2)n1	.	.	.	.	.	.
CCc1ccccc1NC(=O)CSc1nc2n[nH]c(C)c2c(=N)n1-c1cccc(OC)c1	.	.	46	.	.	.
COc1ccccc1NC(=O)c1ccccc1S(=O)(=O)c1ccccc1[N+](=O)[O-]	.	.	58.3	.	.	.
CC(=O)N/C(=C/c1ccc([N+](=O)[O-])cc1)C(=O)O	.	.	.	.	.	.
CCN(CC)C(=O)c1cccc(NC(=O)c2cc(-c3ccccn3)nc3ccccc23)c1	.	49	.	.	.	/
Cc1ccc(NC(=O)CN(C)C(=O)c2cc(-c3ccco3)nc3ccccc23)cc1	.	.	.	.	.	/
CC/C(=N\Nc1ccc([N+](=O)[O-])cc1)c1ccccc1	/	/	53.0	.	.	.
Cc1cccc(C)c1NC(=O)CN(C)C(=O)Cn1c(=O)cnc2ccccc21	.	.	.	.	.	.
COC(=O)c1ccc(/C=N/NC(=O)c2ccc3nc[nH]c3c2)cc1	.	.	.	.	.	.
Cc1ccc2c(c1)N(CCC(=O)NCC1COc3ccccc3O1)C(=O)CO2 (configuration not stated)	.	.	.	.	.	.
Cc1cc2nn(-c3cccc4ccccc34)nc2cc1NC(=O)c1cccs1	.	.	56.9	.	.	.
O=C(Cc1ccccc1)Nc1nccs1	.	.	.	.	.	.
SMILES	TAAR1 agonist	TAAR1 antag	OX1R antag-1	OX1R antag-2	CHO parental Ca	GPR7 antagonist
COc1cccc(NC(=O)c2cc(-c3cccnc3)nc3c(Cl)cccc23)c1	.	56.7	.	.	.	.
COc1ccccc1N1CCN(C(=O)c2cc3c(C)nc4ccccc4c3o2)CC1	.	54.3	.	.	.	.
O=C(O)c1ccccc1C(=O)N1CCN(c2ncccn2)CC1	.	.	/	/	/	.
O=C(O)[C@@H]1CCCN(S(=O)(=O)c2cccc3cccnc23)C1	.	.	.	.	.	/
O=C(Nc1cccc(Cl)c1)Nc1csc([N+](=O)[O-])c1	.	.	50	.	62	.
C[C@@H](N)C(=O)NC[C@H]1O[C@@H](n2cnc3c(N)ncnc32)[C@H](O)[C@@H]1O	/	/	.	.	.	/
COc1ccccc1-c1nnc(-c2ccc(N3CCOCC3)cc2)o1	.	.	74.5	.	.	.

Compound activity (PubChem BioAssay)
